Results collected from several papers.
Each line is one published result; the experiments were not run side by side.
rep papain-like protease: Replicase polyprotein 1ab, papain-like protease (rep, Porcine epidemic diarrhea virus, UniProt P0C6Y4)
SLC6A4: Sodium-dependent serotonin transporter (SLC6A4, Homo sapiens, UniProt P31645)
DRD1: D(1A) dopamine receptor (DRD1, Homo sapiens, UniProt P21728)

Structure (SMILES)	target	assay	conditions	inhibition
O=C(NCc1cc(O)c(O)c(Br)c1)c1ccc2ccccc2n1	rep papain-like protease	enzyme activity, inhibitor, FRET	10 µM	45.5%
Cc1cc(O)c(-c2ccc([C@@H](C)CN(C)C)cc2)c2c1[nH]c(=O)c1sccc12	STE20-related kinase adapter protein alpha (STRADA, Homo sapiens, UniProt Q7RTN6)	enzyme activity, inhibitor	0.1 µM	14.8%
CCOC(=O)[C@@]12C[C@@H]1[C@@H](n1cnc3c(Nc4ccccc4)nc(I)nc31)[C@H](O)[C@@H]2O	SLC6A4	ligand displacement, radioligand	10 µM	-12%
COc1ccc(C(=O)NCc2cc(Br)c(OC)c(OC)c2)cc1	Replicase polyprotein 1ab, main protease (rep, Porcine epidemic diarrhea virus, UniProt P0C6Y4)	enzyme activity, inhibitor, FRET	10 µM	83.7%
CCN1/C(=C/C(C)=O)Sc2ccc(F)cc21	DRD1	ligand displacement, radioligand	10 µM	7.04%
N#CC[C@@]12C[C@@H]1[C@@H](n1cnc3c(NCCCCCc4ccccc4)nc(I)nc31)[C@H](O)[C@@H]2O	SLC6A4	ligand displacement, radioligand	10 µM	3%
C#Cc1cc(-c2cc(Nc3nc(N[C@@H](C)c4ccc(F)cn4)ncc3Cl)n[nH]2)ccc1C=O	Serine/threonine-protein kinase Nek2 (NEK2, Homo sapiens, UniProt P51955)	enzyme activity, inhibitor	0.2 µM	22.5%
OC[C@@]12C[C@@H]1[C@@H](n1cnc3c(NC(C4CCC4)C4CCC4)nc(C#Cc4ccc(Cl)s4)nc31)[C@H](O)[C@@H]2O	SLC6A4	ligand displacement, radioligand	10 µM	15%
COc1cc(CNC(=O)c2cc3ccccc3n2C)cc(Br)c1OC	rep papain-like protease	enzyme activity, inhibitor, FRET	10 µM	13%
NC/C(=C\F)COc1cccc(Cn2c(=S)[nH]c(=O)c3[nH]cnc32)c1	DRD1	ligand displacement, radioligand	10 µM	< 50%
COc1cc(CNC(=O)c2cccc(OC(C)=O)c2C)cc(Br)c1OC	rep papain-like protease	enzyme activity, inhibitor, FRET	10 µM	14.1%
CCOC(=O)[C@@]12C[C@@H]1[C@@H](n1cnc3c(NCCCCc4ccccc4)nc(I)nc31)[C@H](O)[C@@H]2O	SLC6A4	ligand displacement, radioligand	10 µM	20%
Cn1c(C(=O)NCc2cc(O)c(O)c(Br)c2)cc2ccccc21	rep papain-like protease	enzyme activity, inhibitor, FRET	10 µM	86.3%
CCOC(=O)[C@@]12C[C@@H]1[C@@H](n1cnc3c(NC4CC4)nc(C#Cc4ccc(Cl)s4)nc31)[C@H](O)[C@@H]2O	SLC6A4	ligand displacement, radioligand	10 µM	15%
Cc1cc(F)cc2c(CCC(=O)N[C@@H]3C(=O)NC[C@H]3O)c(-c3ccc(F)cc3)[nH]c12	DRD1	cell-free assay	10 µM	11%
